Converted amounts (≈) assume the structure as drawn.
What was measured:
Type in all cases: functional
[1] = tested on: Candida albicans; experiment: Antimicrobial activity against Candida albicans by broth microdilution method
Outline: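 C. albicans was grown on PDA agar at 28 °C for 48 h, then diluted to about 1 × 10^7 CFU/mL. Compounds were dissolved in DMSO. MIC was determined by broth microdilution as the lowest concentration with no growth by turbidity, with MTT absorbance read at 570 nm. Duplicates, repeated three times.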

[2] = tested on: Escherichia coli; experiment: Antimicrobial activity against Escherichia coli by broth microdilution method
Outline: (§1)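 Bacteria were grown on MH agar at 37 °C for 24 h, then diluted to about 1 × 10^7 CFU/mL. Compounds were dissolved in DMSO. MIC was determined by broth microdilution as the lowest concentration with no growth by turbidity, with MTT absorbance read at 570 nm. Duplicates, repeated three times.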

[3] = tested on: Staphylococcus aureus; experiment: Antimicrobial activity against Staphylococcus aureus by broth microdilution method; outline: as §1
[4] = tested on: Pseudomonas aeruginosa; experiment: Antimicrobial activity against Pseudomonas aeruginosa by broth microdilution method; outline: as §1
[5] = tested on: Bacillus cereus; experiment: Antimicrobial activity against Bacillus cereus by broth microdilution method; outline: as §1
[6] = tested on: Enterococcus faecalis; experiment: Antimicrobial activity against Enterococcus faecalis by broth microdilution method; outline: as §1

Row | SMILES | MIC [1] | MIC [2] | MIC [3] | MIC [4] | MIC [5] | MIC [6]
1 | C[C@H]1[C@H](C)CC[C@]2(C)CC[C@]3(C)C(=C[C@@H](O)[C@@H]4[C@@]5(C)CCC(=O)C(C)(C)[C@@H]5CC[C@]43C)[C@H]12 | 70.4 µM (≈ 31 µg/mL) | 70.4 µM (≈ 31 µg/mL) | 35.2 µM (≈ 15.5 µg/mL) | 70.4 µM (≈ 31 µg/mL) | 70.4 µM (≈ 31 µg/mL) | 35.2 µM (≈ 15.5 µg/mL)
2 | C[C@@H]1CC[C@]2(C)CC[C@]3(C)[C@@](O)(CC[C@@H]4[C@@]5(C)CC[C@H](O)C(C)(C)[C@@H]5CC[C@]43C)[C@]2(O)[C@H]1C | 69.6 µM (≈ 32.1 µg/mL) | 140 µM (≈ 64.5 µg/mL) | 69.6 µM (≈ 32.1 µg/mL) | 140 µM (≈ 64.5 µg/mL) | 140 µM (≈ 64.5 µg/mL) | 50 µM (≈ 23 µg/mL)
3 | CO[C@@H]1C[C@@]2(C)[C@@H]3[C@@H](C)[C@H](C)CC[C@]3(C)CC[C@]2(C)C2=C1[C@@]1(C)CC[C@H](OC(C)=O)C(C)(C)[C@@H]1C[C@H]2O | 89.5 µM (≈ 46.1 µg/mL) | 89.5 µM (≈ 46.1 µg/mL) | 89.5 µM (≈ 46.1 µg/mL) | 44.7 µM (≈ 23 µg/mL) | 179 µM (≈ 92.1 µg/mL) | 89.5 µM (≈ 46.1 µg/mL)
4 | CC1COc2c(N3CCN(C)CC3)c(F)cc3c(=O)c(C(=O)O)cn1c23 (stereo unspecified) [OFLOXACIN] |  | 0.43 µM (≈ 0.155 µg/mL) | 0.43 µM (≈ 0.155 µg/mL) | 0.43 µM (≈ 0.155 µg/mL) | 0.86 µM (≈ 0.311 µg/mL) | 0.86 µM (≈ 0.311 µg/mL)
5 | C[C@H]1[C@H](C)CC[C@]2(CO)CC[C@]3(C)C(=CC[C@@H]4[C@@]5(C)CC[C@H](O)C(C)(C)[C@@H]5CC[C@]43C)[C@H]12 [UVAOL] | 283 µM (≈ 125 µg/mL) | 142 µM (≈ 63.1 µg/mL) | 70.1 µM (≈ 31 µg/mL) | 283 µM (≈ 125 µg/mL) | 283 µM (≈ 125 µg/mL) | 142 µM (≈ 63.1 µg/mL)
6 | C[C@H]1[C@H](C)CC[C@]2(C)CC[C@]3(C)C(=C[C@@H](O)[C@H]4[C@@]3(C)[C@H](O)C[C@@]35OO[C@@H](CC(=O)C3(C)C)[C@]45C)[C@H]12 | 31.9 µM (≈ 15.5 µg/mL) | 31.9 µM (≈ 15.5 µg/mL) | 14.9 µM (≈ 7.25 µg/mL) | 31.9 µM (≈ 15.5 µg/mL) | 63.8 µM (≈ 31.1 µg/mL) | 31.9 µM (≈ 15.5 µg/mL)
7 | C[C@H]1[C@H](C)CC[C@]2(C)CC=C3[C@](C)([C@H]12)[C@H]1O[C@H]1[C@@H]1[C@@]2(C)CC[C@H](O)C(C)(C)[C@@H]2CC[C@@]31C | 36.3 µM (≈ 16 µg/mL) | 36.3 µM (≈ 16 µg/mL) | 72.7 µM (≈ 32 µg/mL) | 36.3 µM (≈ 16 µg/mL) | 72.7 µM (≈ 32 µg/mL) | 36.3 µM (≈ 16 µg/mL)
